Source: ChEMBL document CHEMBL1135354, “Synthesis and activity of a novel class of tribasic macrocyclic antibiotics: the triamilides” (2002)
Converted amounts (≈) assume the structure as drawn.

How the values were obtained:
Type in all cases: functional
[1] = tested on: Escherichia coli; assay: In vitro minimum inhibitory concentration required to inhibit growth of Escherichia coli.; conditions: Escherichia coli
How it was run: (§1)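 Broth microdilution per NCCLS; E. coli 51A0150 (poultry lung) and P. multocida 59A0067 (turkey). Overnight BHI plate colonies suspended in saline to OD625 0.09 (0.5 McFarland), diluted 1:100 in BHI broth; final ~5×10^5 cfu/mL against 2-fold serial dilutions in BHI broth.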

[2] = tested on: Pasteurella multocida; assay: Minimum inhibitory concentration required to inhibit growth of Pasteurella multocida in vitro by microdilution method.; conditions: Pasteurella multocida; read-out: MIC; how it was run: as §1
[3] = tested on: Pasteurella multocida; assay: Effective dose required to inhibit Pasteurella multocida infection model in mouse by subcutaneous administration; conditions: Pasteurella multocida, sc; read-out: ED50
How it was run: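 Mice infected intranasally with P. multocida (respiratory disease model); drug given subcutaneously 0.5 h post-infection at 5–80 mg/kg. ED50 derived from number of surviving mice 4 days after infection.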

CCCCCCNC[C@@]1(O)[C@H](C)O[C@@H](OC2[C@@H](C)C(=O)O[C@H](CC)[C@@](C)(O)[C@H](O)[C@@H](C)NC[C@H](C)C[C@@](C)(O)[C@H](O[C@@H]3O[C@H](C)C[C@H](N(C)C)[C@H]3O)[C@H]2C)C[C@@]1(C)OC (stereo partly drawn)
MIC [1]: 0.78 µg/mL (≈ 0.92 µM) | MIC [2]: 0.2 µg/mL (≈ 0.236 µM) | ED50 [3]: > 80 mg/kg
